Test results: ChEMBL document CHEMBL1821629, “Nigerapyrones A-H, α-pyrone derivatives from the marine mangrove-derived endophytic fungus Aspergillus niger MA-132” (J Nat Prod, 2011)
Activity calls are given as the source filed them.

Assays:
[1] = tested on: Botryosphaeria berengeriana; assay: Antimicrobial activity against Physalospora pyricola by disc diffusion method; format: functional, organism-based
How it was run: (§1)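 Disk diffusion assay run against a panel of two bacteria (Staphylococcus aureus, Escherichia coli) and four plant-pathogenic fungi (Alternaria brassicae, Fusarium oxysporum, Coniella diplodiella, Physalospora piricola). The positive control was chloramphenicol for the bacterial strains and amphotericin B for the fungal strains.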

[2] = tested on: Escherichia coli; assay: Antimicrobial activity against Escherichia coli by disc diffusion method; format: functional, organism-based; how it was run: as §1
[3] = tested on: Coniella diplodiella; assay: Antimicrobial activity against Coniella diplodiella by disc diffusion method; format: functional; how it was run: as §1
[4] = tested on: Fusarium oxysporum; assay: Antimicrobial activity against Fusarium oxysporum by disc diffusion method; format: functional, organism-based; how it was run: as §1
[5] = tested on: Staphylococcus aureus; assay: Antimicrobial activity against Staphylococcus aureus by disc diffusion method; format: functional, organism-based; how it was run: as §1
[6] = tested on: Alternaria brassicae; assay: Antimicrobial activity against Alternaria brassicae by disc diffusion method; format: functional; how it was run: as §1
[7] = tested on: A549; assay: Cytotoxicity against human A549 cells; format: functional, cell-based
[8] = tested on: DU-145; assay: Cytotoxicity against human DU145 cells; format: functional, cell-based
[9] = tested on: NCI-H460; assay: Cytotoxicity against human NCI-H460 cells; format: functional, cell-based
[10] = tested on: HepG2; assay: Cytotoxicity against human HepG2 cells; format: functional, cell-based
[11] = tested on: MDA-MB-231; assay: Cytotoxicity against human MDA-MB-231 cells; format: functional, cell-based
[12] = tested on: MCF7; assay: Cytotoxicity against human MCF7 cells; format: functional, cell-based
[13] = tested on: SW1990; assay: Cytotoxicity against human SW1990 cells; format: functional, cell-based

COc1cc(-c2cc(C)cc(C)c2-c2ccccc2)oc(=O)c1
active: inhibition [1] | inhibition [2] | inhibition [3] | inhibition [4] | inhibition [5] | inhibition [6]

COc1cc(/C=C/C(C)=C/C(C)=C/c2ccccc2)oc(=O)c1
active: inhibition [1] | inhibition [2] | inhibition [3] | inhibition [4] | inhibition [5] | inhibition [6]

COc1cc(/C=C/C(C)=C/C(C)=C\c2ccccc2)oc(=O)c1
active: inhibition [1] | inhibition [2] | inhibition [3] | inhibition [4] | inhibition [5] | inhibition [6]

COc1cc(/C=C/C(C)=C/C(C)=O)oc(=O)c1
active: inhibition [1] | inhibition [2] | inhibition [3] | inhibition [4] | inhibition [5] | inhibition [6]

COc1cc(/C=C/C(C)=C\C(C)=C\c2ccccc2)oc(=O)c1
active: inhibition [1] | inhibition [2] | inhibition [3] | inhibition [4] | inhibition [5] | inhibition [6]

COc1cc(\C=C/C(C)=C/C(C)=C/c2ccccc2)oc(=O)c1
active: inhibition [1] | inhibition [2] | inhibition [3] | inhibition [4] | inhibition [5] | inhibition [6]

COc1cc(/C=C/C(C)=C/C(C)=C/c2ccccc2)oc(=O)c1C [ASNIPYRONE A]
active: inhibition [1] | inhibition [2] | inhibition [3] | inhibition [4] | inhibition [5] | inhibition [6]
62 µM: IC50 [7]

O=c1[nH]cc(F)c(=O)[nH]1 [FLUOROURACIL]
31 µM: IC50 [12]
59 µM: IC50 [11]
52 µM: IC50 [7]
109 µM: IC50 [10]
8.5 µM: IC50 [9]
3.3 µM: IC50 [8]

COc1cc(-c2cc(C)cc(C)c2-c2ccccc2)oc(=O)c1C [NIGERAPYRONE B]
62 µM: IC50 [10]
active: inhibition [1] | inhibition [2] | inhibition [3] | inhibition [4] | inhibition [5] | inhibition [6]

COc1cc(/C=C/C(C)=C/C(C)=O)oc(=O)c1C [NIGERAPYRONE D]
active: inhibition [1] | inhibition [2] | inhibition [3] | inhibition [4] | inhibition [5] | inhibition [6]
121 µM: IC50 [12]
81 µM: IC50 [7] | IC50 [10]

COc1cc(/C=C/C(C)=O)oc(=O)c1C [NIGERAPYRONE E]
43 µM: IC50 [7] | IC50 [9]
105 µM: IC50 [12]
active: inhibition [1] | inhibition [2] | inhibition [3] | inhibition [4] | inhibition [5] | inhibition [6]
48 µM: IC50 [11]
86 µM: IC50 [8] | IC50 [10]
38 µM: IC50 [13]
